Measurements as given in PMC7885995 (Oncogene, 2020).

Experiments:
GBM PDX lines = assay: BAPTA calcium chelation before MED2; type: cell-based, human; conditions: BAPTA pretreatment, low concentrations, 5-hour CTL2/MED2; X1441, JX39, JX59
Procedure, shortened: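 Cells were pretreated with BAPTA-AM and then exposed to CTL2 or MED2 for 5 h, at 2.5 μM for X1441 and 5 μM for JX39 and JX59, with relative viability as read-out. For SYTOX, cells were pretreated with 50μM BAPTA and given peptide for 1.5 h. Percent SYTOX-positive cells was scored on the Xcyto10 image cytometer at 4X. Analysis used two-way ANOVA with Tukey's test.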

athymic nude mice = assay: In vivo MED2-CY7 biodistribution, tumor-naïve mice; set-up: species or system mouse; conditions: 3 hours
[1] = test system: X1016 PDX implanted into the brain of athymic nude mice; assay: In vivo MED2-CY7 accumulation in orthotopic GBM PDX; set-up: species or system mouse; conditions: tail-vein, 3 hours, Pearl / Odyssey CLx imaging
Procedure, shortened: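 6-week-old female athymic nude mice were stereotactically implanted with 5 × 10^5 X1016 cells into the caudate putamen 1 week before dosing. They were sorted by bioluminescence for similar tumor burden and randomized, unblinded, to two doses of Cy7-labeled peptide. Peptide in 100 μL saline went by tail vein, with sacrifice at 3 h. Brains were formalin-fixed, cut into 5 mm coronal slices and imaged on Pearl. Paraffin sections were H&E-stained or imaged on Odyssey CLx at […].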

[2] = test system: caspase 3/7 activation in GBM cells; assay: Caspase 3/7 activation; type: cell-based, human
Procedure, shortened: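 Cells pretreated with 1–200μM QVD-OPh or 100μM Z-VAD-FMK received MED2 or CTL2. They were lifted with their media and stained for 30 min at RT with CellEvent green caspase 3/7 dye, Annexin-V AlexaFluor 647 and SYTOX orange in Annexin-V binding buffer. Imaging was on Xcyto10 at 4X with channel compensation. Read-out was mean caspase fluorescence per cell relative to CTL2 (n>5000 cells).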

JX12 (classical GBM PDX) = assay: Cell viability; type: cell-based, human; conditions: JX12, 5μM MED2, normalized to 5μM CTL2, 72 h, n=4
Procedure, shortened: (§1)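 1 × 10^4 Trypan blue-counted live cells were plated in 90 μL medium in 4 replicates; PDX cells were kept in neurosphere medium and NHAs in standard medium. Peptide (PBS-reconstituted, added as 10X in medium) went on 2 h after plating. CellTiter-Glo ATP luminescence was read at 72 h. MED2 RLU was normalized to CTL2 (5 μM for 1–5 μM; 10 μM for 10 μM). GI50 was interpolated from a standard curve.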

[3] = test system: normal human astrocytes (NHAs); assay: Cell viability; type: cell-based; conditions: CellTiter-Glo, 72 h
Procedure, shortened: as §1

[4] = test system: GBM PDX lines (proneural, classical, mesenchymal subtypes); assay: Cell viability, statements for groups of GBM PDX lines; type: cell-based, human; conditions: multiple PDX subtypes, 5μM CTL2/MED2, 9 hours, p>0.05
[5] = test system: intracellular calcium in XD456; assay: Fluo-4 calcium imaging; type: cell-based, human; conditions: XD456, 3μM, serial imaging over two hours
Procedure, shortened: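 1 × 10^5 XD456 cells were attached in 24-well plates and loaded at 37C for 1.5 h in 1X Fluo-4 direct calcium assay buffer with 5mM probenecid. SYTOX and then 3μM CTL2 or MED2 were added. Serial live images, including one taken before peptide, were acquired at 10X on an EVOS FL using GFP and RFP channels.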

JX14 (classical GBM PDX) = assay: Cell viability; type: cell-based, human; conditions: JX14, 10μM MED2, normalized to 10μM CTL2, 72 h, n=4
Procedure, shortened: as §1

[6] = test system: JX22 (mesenchymal GBM PDX); assay: Cell viability; type: cell-based, human; conditions: JX22, 10μM MED2, normalized to 10μM CTL2, 72 h, n=4
Procedure, shortened: as §1

PARP1 cleavage in XD456 = assay: PARP1 cleavage immunoblot; type: cell-based, human; conditions: XD456, 3μM MED2, 5 and 24 hours
XD456 = assay: Time-lapse imaging and SYTOX uptake; type: cell-based, human; conditions: XD456, 3μM, time-lapse imaging
Procedure, shortened: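 XD456 cells were given 3μM MED2 and tracked by time-lapse still frames at 10X. For membrane permeabilization, cells received 5μM CTL2 or MED2 and were imaged every 5 min for 125 min at 20X. Imaging was on CellInsight CX7 in a heated CO2 chamber using Hoechst and SYTOX orange channels. Mean SYTOX intensity per cell was scored from n>400 cells.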

[7] = test system: XD456 (proneural GBM PDX); assay: Cell viability; type: cell-based, human; conditions: XD456, 2.5μM MED2, 72 h, n=4
Procedure, shortened: as §1

JX39 (classical GBM PDX) = assay: Cell viability; type: cell-based, human; conditions: JX39, 5μM MED2, normalized to 5μM CTL2, 72 h, n=4
Procedure, shortened: as §1

[8] = test system: X1441 (proneural GBM PDX); assay: Cell viability; type: cell-based, human; conditions: X1441, 2.5μM MED2, 72 h, n=4
Procedure, shortened: as §1

[9] = test system: JX59 (mesenchymal GBM PDX); assay: Cell viability; type: cell-based, human; conditions: JX59, 10μM MED2, normalized to 10μM CTL2, 72 h, n=4
Procedure, shortened: as §1

## CC(=O)OCOC(=O)CN(CC(=O)OCOC(C)=O)c1ccccc1OCCOc1ccccc1N(CC(=O)OCOC(C)=O)CC(=O)OCOC(C)=O [BAPTA, BAPTA-AM]
GBM PDX lines
  protection against MED2 cytotoxicity: no protective effects

## KKKKKRFSFKKSFKLSGFSFKKNKK-LC- K(Lumiprobe CY7) [MED2-CY7]
Athymic nude mice; 5 or 10 nanomoles, tail-vein, LI-COR Pearl, n=3 per dose group
  organs with greatest fluorescence intensity per mg tissue: kidney, liver, small and large intestines
Athymic nude mice; 5 or 10 nanomoles, tail-vein, n=3 per dose group
  brain partitioning: only a small percentage of total peptide reaching the brain
Athymic nude mice; tail-vein injection, tumor-naïve nude mice, Pearl imaging, n=3, p=0.026
  increase in brain (periventricular) fluorescence per mg tissue, 10nmol vs 5nmol: greater than threefold
[1]
  fluorescence in tumor-burdened regions of the brain compared to normal brain: substantial increases

## CC(C)[C@H](NC(=O)c1ccc2ccccc2n1)C(=O)N[C@@H](CC(=O)O)C(=O)COc1c(F)cccc1F [QVD-OPh, reference compound]
[2]; doubled QVD-OPh (200μM), n>5000
  reduction in MED2-induced caspase 3/7 activation: 50%

## CC(C)C[C@H](NC(=O)[C@H](CCCCN)NC(=O)[C@H](Cc1ccccc1)NC(=O)[C@H](CO)NC(=O)[C@H](CCCCN)NC(=O)[C@H](CCCCN)NC(=O)[C@H](Cc1ccccc1)NC(=O)[C@H](CO)NC(=O)[C@H](Cc1ccccc1)NC(=O)[C@H](CCCNC(=N)N)NC(=O)[C@H](CCCCN)NC(=O)[C@H](CCCCN)NC(=O)[C@H](CCCCN)NC(=O)[C@H](CCCCN)NC(=O)[C@H](CCCCN)NC(=O)[C@@H](N)CSC1CC(=O)N(CCC(=O)N[C@@H](Cc2ccc(O)cc2)C(=O)NCC(=O)N[C@@H](CCCNC(=N)N)C(=O)N[C@@H](CCCCN)C(=O)N[C@@H](CCCCN)C(=O)N[C@@H](CCCNC(=N)N)C(=O)N[C@@H](CCCNC(=N)N)C(=O)N[C@@H](CCC(N)=O)C(=O)N[C@@H](CCCNC(=N)N)C(=O)N[C@@H](CCCNC(=N)N)C(=O)N[C@@H](CCCNC(=N)N)C(N)=O)C1=O)C(=O)N[C@@H](CO)C(=O)NCC(=O)N[C@@H](Cc1ccccc1)C(=O)N[C@@H](CO)C(=O)N[C@@H](Cc1ccccc1)C(=O)N[C@@H](CCCCN)C(=O)N[C@@H](CCCCN)C(=O)N[C@@H](CC(N)=O)C(=O)N[C@@H](CCCCN)C(=O)N[C@@H](CCCCN)C(N)=O (some centres unmarked) [MED2]
[2]; MED2 treatment, P<0.001, n>5000
  caspase 3/7 activation compared with CTL2: increased caspase 3/7 activation
JX12 (classical GBM PDX)
  reduction in viability: > 50%
[3]; 5μM and 10μM
  change in NHA viability: increases in viability
[3]; 10μM
  toxicity in NHAs: no toxicity
[4]
  inhibition of viability in adherent vs suspension cells: equally effective
[5]
  Fluo-4 intensity (intracellular calcium): increased within minutes
JX14 (classical GBM PDX)
  reduction in viability: > 50%
[6]
  reduction in viability: > 50%
PARP1 cleavage in XD456
  PARP1 cleavage pattern: loss of both 122kD and 89kD bands with the formation of an approximately 72 kD band
XD456
  onset of morphological effects and signs of cellular injury: ≤ 1 hour
[7]
  reduction in viability: > 50%
JX39 (classical GBM PDX)
  reduction in viability: > 50%
[8]
  reduction in viability: > 50%
[9]
  reduction in viability: > 50%
